Measurements pooled from the literature.
Read-out: metabolic stability

| SMILES | host | medium | concentration | time | pH | notes | scaled CLint [mL/min/kg] |
| --- | --- | --- | --- | --- | --- | --- | --- |
| O=C(c1ccc(F)cc1)C1CCN(CCn2c(=O)[nH]c3ccccc3c2=O)CC1 | mouse | liver microsomes | – | – | – | – | 376 |
| Cc1cc(NC(=O)Cc2ccc(F)c(C#N)c2)n(CC2CCCCC2)n1 | mouse | liver microsomes | – | – | – | – | 2970 |
| COc1cc(C2Oc3cc([C@H]4Oc5cc(O)cc(O)c5C(=O)[C@@H]4O)ccc3OC2CO)ccc1O (stereo partly drawn) | mouse | liver microsomes | 1 µM | – | – | – | 66.5 |
| Cc1ccc(-c2nc3ccccc3s2)cc1NC(=O)c1cc([N+](=O)[O-])c(N2CCN(C)CC2)cc1Cl | CD-1 mouse | liver microsomes | 1 µM | 1 h | pH 7.4 | – | 105 |
| CCCN(C)Cc1cc(-c2[nH]c3cccc(F)c3c(=O)c2C)ccc1Cc1ccc(OC(F)(F)F)cc1 | mouse | liver microsomes | – | – | – | – | 1570 |
| CCOc1c(O)cc(Br)c2c1CN1CCc3cc(OCC(F)F)c(O)cc3[C@@H]1C2 | mouse | liver S9 | 2 µM | – | pH 7.4 | – | 1040 |
| Cc1ccc(F)c2cc(C(=O)N[C@@H]3CCC[C@H](N4CCN(C)C(=O)C4)C3)[nH]c12 | mouse | hepatocytes | 0.5 µM | 1 h | – | – | 164 |
| CN[C@@H]1CCN(c2ccc(Nc3cc(NC4CC4)n4ncc(C#N)c4n3)cc2NC(C)=O)C1 | male CD-1 mouse | hepatocytes | 1 µM | – | – | serum-free | 126 |
| Cc1cc(Cl)c(Cl)cc1NC(=O)c1ccc(N2CCNCC2)c([N+](=O)[O-])c1 | CD-1 mouse | liver microsomes | 1 µM | 1 h | pH 7.4 | – | 21 |
| Cc1ccc(F)c2cc(C(=O)N[C@@H]3CCC[C@H](N4CCN(S(C)(=O)=O)CC4)C3)[nH]c12 | mouse | hepatocytes | 0.5 µM | 1 h | – | – | 328 |
| Cc1ccc(-c2nc3ccccc3s2)cc1NC(=O)c1cc([N+](=O)[O-])c(F)cc1F | CD-1 mouse | liver microsomes | 1 µM | 1 h | pH 7.4 | – | 52 |
| Cc1ccc(F)c2cc(C(=O)N[C@@H]3CCC[C@H](c4ccncc4)C3)[nH]c12 | mouse | hepatocytes | 0.5 µM | 1 h | – | – | 399 |
| O=C(Nc1cncc(-c2nc3ccccc3o2)c1)c1ccc(N2CCNCC2)c([N+](=O)[O-])c1 | CD-1 mouse | liver microsomes | 1 µM | 1 h | pH 7.4 | – | 10 |
| O=c1ccc2ccc(O)cc2o1 | mouse | liver S9 | 2 µM | – | pH 7.4 | – | 2120 |
| CC(=O)Nc1cc(Nc2cc(NC3CC3)n3ncc(C#N)c3n2)ccc1N(C)C[C@@H]1CCCN1 | male CD-1 mouse | hepatocytes | 1 µM | – | – | serum-free | 171 |
